Measured values published in ChEMBL document CHEMBL1143268 (Bioorg Med Chem Lett, 2009).
≈ marks a conversion by molar mass, not a printed value.

Assays:
Intestine = test: (§1) Metabolic stability in rat intestinal homogenate; type: ADME, tissue-based; conditions: tissue homogenate
Liver = test: (§2) Metabolic stability in rat liver homogenate; type: ADME, tissue-based; conditions: tissue homogenate
Vaccinia virus [1] = test: Antiviral activity against Vaccinia virus infected in human foreskin fibroblasts by plaque assay; type: functional, organism-based; conditions: Orthopoxvirus vaccinia
Plasma = type: ADME, cell-free; conditions: rat
[2] = Solubility in water; type: physicochemical
Cowpox virus [3] = test: Antiviral activity against Cowpox virus infected in human foreskin fibroblasts by plaque assay; type: functional, organism-based
HeLa [4] = test: Cellular uptake in human HeLa cells after 45 mins; type: ADME, cell-based; conditions: 0.75 h
In short: (§3)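 Direct uptake measured over 45 min and expressed as nmol/mg, in HeLa cells stably expressing hPEPT1 and in parental HeLa controls. Valacyclovir served as the positive control for hPEPT1 carrier-mediated uptake. Values are means ± SD of three experiments.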

HeLa [5] = test: Cellular uptake in human HeLa cells expressing human PEPT1 transporter after 45 mins; type: ADME, cell-based; conditions: 0.75 h; in short: as §3
[6] = Permeability from apical to basolateral side in human Caco-2 cells after 21 days; type: ADME, cell-based; conditions: read-out: permeability
In short: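 Caco-2 monolayers were used 21 days post-seeding. Basolateral aliquots were taken at set intervals and replaced with HEPES buffer pH 7.4. Monolayer integrity was checked by transepithelial resistance.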

HFF = test: (§4) Cytotoxicity against HFF; type: cell-based; conditions: human, hff
In short: (§5)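 Cytotoxicity scored visually in uninfected human foreskin fibroblasts, reported as the 50% inhibitory concentration.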

Caco-2 = test: Permeability from apical to basolateral side in human Caco-2 cells after 21 days relative to vidarabine; type: ADME, cell-based; conditions: caco-2, 504 h
In short: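 Caco-2 monolayers were used 21 days post-seeding, with integrity checked by transepithelial resistance. Basolateral aliquots were taken at set intervals and replaced with HEPES buffer pH 7.4.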

[7] = Oral bioavailability in human; type: ADME, organism-based; conditions: in vivo
[8] = as §1; type: ADME, tissue-based, Intestine; conditions: intestinal homogenate
[9] = Cytotoxicity against HFF in presence of deoxy-coformycin; type: cell-based; conditions: human, HFF cells
In short: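 Cytotoxicity was scored visually in uninfected HFF cells, with 1 μM deoxycoformycin present, and reported as the 50% inhibitory concentration.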

Cowpox virus [10] = test: Antiviral activity against Cowpox virus infected in HFF by plaque assay in presence of deoxy-coformycin; type: functional, organism-based
[11] = as §2; type: ADME, tissue-based; conditions: liver homogenate
[12] = as §4; type: cell-based; conditions: human, HFF cells; in short: as §5
Vaccinia virus [13] = test: Antiviral activity against Vaccinia virus infected in HFF by plaque assay in presence of deoxy-coformycin; type: functional, organism-based; conditions: Orthopoxvirus vaccinia

Row | Structure (SMILES) | t1/2 (Intestine) | t1/2 (Liver) | EC50 (Vaccinia virus [1]) | t1/2 (Plasma) | solubility [2] | EC50 (Cowpox virus [3]) | CC50 (HFF) | further results
1 | CC[C@H](C)[C@@H](N)C(=O)OC[C@H]1O[C@@H](n2cnc3c(N)ncnc32)[C@@H](O)[C@@H]1O | 474 min | 18.6 min | 2.9 µM | 96.6 min | > 10000 µg/mL | 3.5 µM |  | 
2 | CC(C)[C@H](N)C(=O)OCCOCn1cnc2c(=O)[nH]c(N)nc21 [VALACYCLOVIR] |  |  |  |  |  |  |  | Drug uptake (HeLa [4]): 11.6 nmol/mg; Drug uptake (HeLa [5]): 221 nmol/mg
3 | CC(C)[C@@H](N)C(=O)OC[C@H]1O[C@@H](n2cnc3c(N)ncnc32)[C@@H](O)[C@@H]1O | Stable | 27.6 min | 4.1 µM | 615.6 min | > 10000 µg/mL | 8 µM | > 100 µM | Papp A→B [6]: 0.601 ×10⁻⁶ cm/s; fold change (FC) (Caco-2): 7.2
4 | COC(=O)[C@@H](NP(=O)(OC[C@H]1O[C@@H](n2cnc3c(N)ncnc32)[C@@H](O)[C@@H]1O)Oc1ccccc1)C(C)C (some centres not stated) | Stable | Stable |  | 18 min | > 10000 µg/mL |  |  | 
5 | Nc1ccn(C[C@@H](CO)OCP(=O)(O)O)c(=O)n1.O.O [CIDOFOVIR] |  |  |  |  |  |  |  | bioavailability [7]: 2%
6 | Nc1ncnc2c1ncn2[C@@H]1O[C@H](COC(=O)C[C@@H](N)C(=O)O)[C@@H](O)[C@@H]1O |  |  | 3.5 µM |  | > 10000 µg/mL | 25 µM | > 100 µM | 
7 | COC(=O)[C@H](NP(=O)(OC[C@H]1O[C@@H](n2cnc3c(N)ncnc32)[C@@H](O)[C@@H]1O)Oc1ccccc1)C(C)C (some centres not stated) | 1099 min | 355 min |  | 21 min | > 10000 µg/mL |  |  | 
8 | CC(C)C[C@@H](N)C(=O)OC[C@H]1O[C@@H](n2cnc3c(N)ncnc32)[C@@H](O)[C@@H]1O | 2.4 min | 3.6 min | 3 µM |  | > 10000 µg/mL | 2.5 µM |  | 
9 | Nc1ncnc2c1ncn2[C@@H]1O[C@H](CO)[C@@H](O)[C@@H]1O [VIDARABINE] |  |  | 6.2 µM |  | 470 µg/mL (≈ 1.76 mM) | 12.6 µM |  | half-life [8]: 3 min; Papp A→B [6]: 0.083 ×10⁻⁶ cm/s; CC50 [9]: 90 µM; EC50 (Cowpox virus [10]): 1.4 µM; half-life [11]: 15 min; CC50 [12]: > 100 µM; EC50 (Vaccinia virus [13]): 1 µM
10 | Nc1ncnc2c1ncn2[C@@H]1O[C@H](COC(=O)[C@H](N)CC(=O)O)[C@@H](O)[C@@H]1O |  |  | 2.5 µM |  | > 10000 µg/mL | 4 µM | > 100 µM | 
11 | CC(C)C[C@H](N)C(=O)OC[C@H]1O[C@@H](n2cnc3c(N)ncnc32)[C@@H](O)[C@@H]1O | 1.8 min | 3 min | 3.3 µM |  | > 10000 µg/mL | 3 µM | > 100 µM | 
12 | CC[C@H](C)[C@H](N)C(=O)OC[C@H]1O[C@@H](n2cnc3c(N)ncnc32)[C@@H](O)[C@@H]1O | 34.8 min | 3.6 min | 4.5 µM | 215 min | > 10000 µg/mL | 2.5 µM | > 100 µM | Papp A→B [6]: 1.03 ×10⁻⁶ cm/s; fold change (FC) (Caco-2): 12.4; Drug uptake (HeLa [4]): 7.5 nmol/mg; Drug uptake (HeLa [5]): 202 nmol/mg
13 | Nc1ncnc2c1ncn2[C@@H]1O[C@H](COC(=O)[C@H](N)Cc2ccccc2)[C@@H](O)[C@@H]1O | 35.4 min | 6 min | 2.3 µM |  | > 10000 µg/mL | 4 µM | > 100 µM | 
14 | CC(C)[C@H](N)C(=O)OC[C@H]1O[C@@H](n2cnc3c(N)ncnc32)[C@@H](O)[C@@H]1O | 18 min | 1.8 min | 4.8 µM | 7.8 min | > 10000 µg/mL | 4 µM |  | Drug uptake (HeLa [4]): 3.9 nmol/mg; Drug uptake (HeLa [5]): 80.3 nmol/mg
15 | Nc1ncnc2c1ncn2[C@@H]1O[C@H](COC(=O)[C@@H](N)Cc2ccccc2)[C@@H](O)[C@@H]1O | 16.2 min |  | 1.8 µM |  | > 10000 µg/mL | 3.5 µM |  | Papp A→B [6]: 0.668 ×10⁻⁶ cm/s; half-life [11]: 1.02 min; fold change (FC) (Caco-2): 8.05
